In ChEMBL document CHEMBL4190221, “Inhibition of Proliferation of Vascular Smooth Muscle Cells by Cucurbitanes from Momordica charantia” (J Nat Prod, 2017):
Calls of active or inactive are those of the source. No cut-off for these calls is given here.

Legend:
[1] = tested on: VSMC; experiment: Cytotoxicity against Sprague-Dawley rat VSMC assessed as decrease in cell viability at >5 uM after 24 hrs by MTT assay; type: cell-based
How it was run: (§1)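 Primary aortic smooth muscle cells from Sprague-Dawley rats, passages 7–10, grown in DMEM/10% FBS at 37 °C and seeded at 3.0 × 10^4 cells/mL. Cells were serum-starved 24 h, then exposed to compound for 24 h alongside a 0.1% DMSO control and a digitonin 100 μg/mL cytotoxicity control. MTT 5 mg/mL was added for 2 h, formazan taken up in DMSO, and OD read at 565 nm. Four independent experiments, each in triplicate.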

[2] = tested on: VSMC; experiment: Cytotoxicity against Sprague-Dawley rat VSMC assessed as decrease in cell viability at 0.5 to 1 uM after 24 hrs by MTT assay; type: cell-based; how it was run: as §1
[3] = tested on: VSMC; experiment: Inhibition of PDGF-induced Sprague-Dawley rat VSMC proliferation at 10 uM pretreated for 2 hrs followed by PDGF stimulation measured after 24 hrs by MTT assay relative to control; type: functional
How it was run: (§2)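 Rat aortic VSMCs (Sprague-Dawley, passages 7–10) were seeded at 3.0 × 10^4 cells/mL, grown 24 h in DMEM/10% FBS, then serum-starved 24 h. Compound was added 2 h before PDGF 25 ng/mL, followed by 24 h more incubation. Paclitaxel 1 μM served as positive control. MTT read-out at 565 nm. Four independent experiments in triplicate, compared against PDGF-stimulated cells.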

[4] = tested on: VSMC; experiment: Cytotoxicity against Sprague-Dawley rat VSMC assessed as decrease in cell viability at 5 to 10 uM after 24 hrs by MTT assay; type: cell-based; how it was run: as §1
[5] = tested on: VSMC; experiment: Inhibition of PDGF-induced Sprague-Dawley rat VSMC proliferation at 5 to 10 uM pretreated for 2 hrs followed by PDGF stimulation measured after 24 hrs by MTT assay; type: functional, cell-based; how it was run: as §2

Structure (SMILES)	Activity [1]	Activity [2]	inhibition at 10 µM [3] [%]	Activity [4]	inhibition [5]
COC(C)(C)/C=C/C[C@@H](C)[C@H]1CC[C@@]2(C)[C@@H]3C=C[C@@]45OC(=O)[C@]3(CC[C@]12C)[C@@H]4CC[C@H](OC(=O)CC(=O)O)C5(C)C	Toxic	Non-Toxic			
CO[C@H]1O[C@]23C=C[C@@H]4[C@@]1(CC[C@]1(C)[C@@H]([C@H](C)C/C=C/C(C)(C)OC)CC[C@@]41C)[C@@H]2CC[C@H](OC(=O)CC(=O)O)C3(C)C			72.4	Non-Toxic	
CO[C@H]1O[C@]23C=C[C@@H]4[C@@]1(CC[C@]1(C)[C@@H]([C@H](C)C/C=C/C(C)(C)OC)CC[C@@]41C)[C@@H]2CC[C@H](OC(=O)C(=O)O)C3(C)C				Non-Toxic	
C[C@H](C/C=C/C(C)(C)O)[C@H]1CC[C@@]2(C)[C@@H]3C=C[C@@]45OC(=O)[C@]3(CC[C@]12C)[C@@H]4CC[C@H](O[C@@H]1O[C@H](CO)[C@@H](O)[C@@H](O)[C@H]1O)C5(C)C				Non-Toxic	Active
COC(C)(C)/C=C/C[C@@H](C)[C@H]1CC[C@@]2(C)[C@@H]3[C@@H](O)C=C4[C@@H](CC[C@H](OC(=O)CC(=O)O)C4(C)C)[C@]3(C=O)CC[C@]12C				Non-Toxic	Active
C[C@H](C/C=C/C(C)(C)O)[C@H]1CC[C@@]2(C)[C@@H]3[C@@H](O)C=C4[C@@H](CC[C@H](OC(=O)CC(=O)O)C4(C)C)[C@]3(C=O)CC[C@]12C				Non-Toxic	Active
CO[C@H](C=C(C)C)C[C@@H](C)[C@H]1CC[C@@]2(C)[C@@H]3[C@@H](OC)C=C4[C@@H](CC[C@H](OC(=O)CC(=O)O)C4(C)C)[C@]3(C=O)CC[C@]12C			67.9	Non-Toxic	
